Data taken from ChEMBL document CHEMBL1687720 (Antimicrob Agents Chemother, 2009).

Legend:
A549 [1] = test: Effect on glutathione reductase expression in human A549 cells assessed as transcript level at 24 nM after 24 hrs by RT-qPCR analysis relative to untreated control; format: functional; conditions: in the assay text read “24 µM” for “24 nM”
In short: (§1)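 A549 cells are seeded at 2.5 × 10^5 per 25-cm2 well. At 40–45% confluence they are treated for 24 h with 166 or 662 μM, 158 or 315 μM, or 5 or 24 μM compound; controls receive <5% DMSO. Total RNA is DNase-treated and qRT-PCR is run in quadruplicate. Values are normalized to GAPDH and given as % of untreated control.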

A549 [2] = test: Inhibition of glutathione peroxidase in human A549 cells assessed as enzyme activity at 24 µM after 24 hrs relative to untreated control; design: scale not given: the % may be the effect or the level left
Plasmodium falciparum [3] = test: Downregulation of glutathione reductase mRNA level in Plasmodium falciparum 3D7 trophozoites at 126 nM after 18 hrs by RT-qPCR analysis relative to untreated control; format: functional
In short: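 P. falciparum 3D7 trophozoites are exposed to 126 nM compound for 12, 15 or 18 h, then harvested by saponin lysis at 37°C. RNA is extracted and reverse-transcribed, and transcripts are quantified by real-time PCR in quadruplicate. Analysis uses ΔΔCT with 18S rRNA as reference (LDH also checked), expressed as % of untreated control.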

Plasmodium berghei [4] = test: Antimalarial activity against Plasmodium berghei infected in mouse assessed as reduction in parasite load at 10 mg/kg for 4 days treated postinfection measured on day 4; format: functional; design: scale not given: the % may be the effect or the level left
In short: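 Murine Plasmodium berghei infection model. Compound given subcutaneously at 10 mg/kg for 4 days after infection, 13 treated mice and 13 controls. Parasitemia is compared with untreated controls, with significance by Fisher's exact test.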

Plasmodium falciparum [5] = test: Upregulation of glutathione synthetase mRNA level in Plasmodium falciparum 3D7 trophozoites at 126 nM after 12 hrs by RT-qPCR analysis relative to untreated control; format: functional
In short: (§2)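 Synchronized 3D7 trophozoites in RPMI/Albumax culture at 37°C under 3% O2, 3% CO2 were exposed 12, 15 or 18 h, then harvested by 0.02% saponin lysis. RNA was reverse-transcribed and analyzed by real-time PCR in quadruplicate. Quantification used ΔΔCT with 18S rRNA reference (LDH also checked), expressed as % of untreated control.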

Plasmodium falciparum [6] = test: Upregulation of selenoprotein-1 mRNA level in Plasmodium falciparum 3D7 trophozoites at 126 nM after 12 hrs by RT-qPCR analysis relative to untreated control; format: functional; in short: as §2
A549 [7] = test: Effect on glutathione S-transferase expression in human A549 cells assessed as transcript level at 24 nM after 24 hrs by RT-qPCR analysis relative to untreated control; format: functional; conditions: in the assay text read “24 µM” for “24 nM”; in short: as §1
A549 [8] = test: Inhibition of glutathione S-transferase in human A549 cells assessed as enzyme activity at 24 µM after 24 hrs relative to untreated control; design: scale not given: the % may be the effect or the level left
A549 [9] = test: Inhibition of glutathione S-transferase in human A549 cells assessed as enzyme activity at 5 µM after 24 hrs relative to untreated control; design: scale not given: the % may be the effect or the level left
Plasmodium falciparum [10] = test: Antiplasmodial activity against chloroquine-sensitive Plasmodium falciparum 3D7 assessed as inhibition of ring stage parasite growth at 526 nM after 24 hrs by [3H]hypoxanthine incorporation assay; format: functional; conditions: read-out: GI
In short: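 P. falciparum 3D7 is synchronized with sorbitol. […] Cells are washed four times, then labelled with [3H]hypoxanthine for 24 h. Growth is given as % of untreated control for each stage, in triplicate.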

Plasmodium berghei [11] = test: Antimalarial activity against Plasmodium berghei infected in mouse assessed as reduction in parasite load at 10 mg/kg for 4 days treated postinfection measured on day 9; format: functional; design: scale not given: the % may be the effect or the level left
In short: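 Murine P. berghei model; compound given subcutaneously at 10 mg/kg for 4 days postinfection; parasitemia compared with untreated controls (n = 13 per group) on days 4, 7 and 9; significance by Fisher's exact test.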

A549 [12] = test: Effect on glutathione reductase expression in human A549 cells assessed as transcript level at 166 nM after 24 hrs by RT-qPCR analysis relative to untreated control; format: functional; conditions: in the assay text read “166 µM” for “166 nM”; in short: as §1
Thioredoxin reductase = Thioredoxin reductase (Homo sapiens, UniProt Q16881+Q9NNW7+Q86VQ6); test: Inhibition of thioredoxin reductase in human A549 cells assessed as enzyme activity at 662 µM after 24 hrs by DTNB assay relative to untreated control; design: scale not given: the % may be the effect or the level left
A549 [13] = test: Effect on glutathione peroxidase expression in human A549 cells assessed as transcript level at 166 nM after 24 hrs by RT-qPCR analysis relative to untreated control; format: functional; conditions: in the assay text read “166 µM” for “166 nM”; in short: as §1
A549 [14] = test: Inhibition of glutathione S-transferase in human A549 cells assessed as enzyme activity at 166 µM after 24 hrs relative to untreated control; design: scale not given: the % may be the effect or the level left
Plasmodium falciparum [15] = test: Antiplasmodial activity against chloroquine-resistant Plasmodium falciparum K1 in presence of artemether; format: functional
Plasmodium falciparum [16] = test: Antiplasmodial activity against chloroquine-resistant Plasmodium falciparum K1 in presence of artesunate; format: functional
Plasmodium falciparum [17] = test: Antiplasmodial activity against chloroquine-resistant Plasmodium falciparum K1 in presence of premaquine; format: functional
Plasmodium falciparum [18] = test: Antiplasmodial activity against chloroquine-resistant Plasmodium falciparum K1 in presence of amodiaquine; format: functional
A549 [19] = test: Effect on glutathione peroxidase expression in human A549 cells assessed as transcript level at 662 nM after 24 hrs by RT-qPCR analysis relative to untreated control; format: functional; conditions: in the assay text read “662 µM” for “662 nM”; in short: as §1
[20] = target: T1, Glutathione reductase, mitochondrial (Homo sapiens) (UniProt P00390); test: Inhibition of glutathione reductase in human A549 cells assessed as enzyme activity at 315 µM after 24 hrs relative to untreated control; design: scale not given: the % may be the effect or the level left
T1 sequence (whole entry): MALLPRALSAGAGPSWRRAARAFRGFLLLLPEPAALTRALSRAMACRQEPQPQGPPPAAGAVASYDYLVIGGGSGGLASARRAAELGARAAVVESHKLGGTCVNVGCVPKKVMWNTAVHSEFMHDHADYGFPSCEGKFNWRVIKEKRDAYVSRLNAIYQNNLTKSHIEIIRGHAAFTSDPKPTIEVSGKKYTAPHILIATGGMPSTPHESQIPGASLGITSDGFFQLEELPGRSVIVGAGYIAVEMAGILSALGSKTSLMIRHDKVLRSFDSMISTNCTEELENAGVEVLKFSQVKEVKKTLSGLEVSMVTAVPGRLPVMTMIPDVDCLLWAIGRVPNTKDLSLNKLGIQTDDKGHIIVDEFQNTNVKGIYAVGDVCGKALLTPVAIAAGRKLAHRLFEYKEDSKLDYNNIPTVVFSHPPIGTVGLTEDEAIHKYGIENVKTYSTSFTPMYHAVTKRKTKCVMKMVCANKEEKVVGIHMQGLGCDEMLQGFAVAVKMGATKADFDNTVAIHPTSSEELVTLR

With `O=c1oc2c(O)c(O)c(O)c3c(=O)oc4c(O)c(O)c(O)c1c4c23` [CORULEOELLAGIC ACID] the Activity (A549 [1]) was 84%, the Activity (A549 [2]) was 78% and the Activity (Plasmodium falciparum [3]) was 62%. The Activity (Plasmodium berghei [4]) was 84%, the Activity (Plasmodium falciparum [5]) was 128% and the Activity (Plasmodium falciparum [6]) was 160%. The Activity (A549 [7]) was 84%, the Activity (A549 [8]) was 106% and the Activity (A549 [9]) was 101%. For the same molecule, the inhibition of growth at 0.526 µM (Plasmodium falciparum [10]) was 38% and the Activity (Plasmodium berghei [11]) was 50%.
With `O=c1oc2c(O)c(O)cc3c(=O)oc4c(O)c(O)cc1c4c23` [ELLAGIC ACID] the Activity (A549 [12]) was 152%, the Activity (Thioredoxin reductase) was 77% and the Activity (A549 [13]) was 109%. The Activity (A549 [14]) was 109%, the FIC50 (Plasmodium falciparum [15]) was 1 and the FIC50 (Plasmodium falciparum [16]) was 1. For the same molecule, the FIC50 (Plasmodium falciparum [17]) was 1, the FIC50 (Plasmodium falciparum [18]) was 1 and the Activity (A549 [19]) was 150%.
For `O=c1oc2c(O)c(O)c(O)c3c(=O)oc4c(O)c(O)cc1c4c23` [FLAVELLAGIC ACID], the Activity [20] was 119%.
